Assay results published in BindingDB's records for doi:10.1016/j.bmcl.2005.10.065 (Cytrx Laboratories, 2005).
pIC50: −log10 of the molar value.

Target: T1, NADP-dependent malic enzyme (Homo sapiens, UniProt P48163)
T1 sequence (P48163 whole entry): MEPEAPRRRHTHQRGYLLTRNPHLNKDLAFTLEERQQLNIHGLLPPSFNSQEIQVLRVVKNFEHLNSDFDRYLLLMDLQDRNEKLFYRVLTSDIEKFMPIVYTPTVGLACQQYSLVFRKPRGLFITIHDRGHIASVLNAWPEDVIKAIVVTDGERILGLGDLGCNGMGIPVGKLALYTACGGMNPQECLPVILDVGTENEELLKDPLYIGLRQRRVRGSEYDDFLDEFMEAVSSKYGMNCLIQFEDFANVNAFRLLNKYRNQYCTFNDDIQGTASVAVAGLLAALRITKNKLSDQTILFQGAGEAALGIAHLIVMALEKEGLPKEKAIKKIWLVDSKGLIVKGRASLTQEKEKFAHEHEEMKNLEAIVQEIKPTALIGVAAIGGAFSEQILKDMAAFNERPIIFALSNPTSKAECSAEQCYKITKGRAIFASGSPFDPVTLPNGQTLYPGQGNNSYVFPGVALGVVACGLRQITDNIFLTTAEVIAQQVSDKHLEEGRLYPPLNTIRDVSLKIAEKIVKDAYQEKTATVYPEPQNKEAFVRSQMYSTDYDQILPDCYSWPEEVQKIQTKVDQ
Test: Inhibitory activity against cytosolic malic enzyme
Procedure, shortened: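 Coupled endpoint assay. Enzyme pre-incubated with compound 45 min at room temperature in 85 mM Tris pH 7.5 containing 2 mM malic acid and 5 mM MnCl2. Reaction started with 124 µM NADP, run 30 min at room temperature, stopped with 0.5 M EDTA. NADPH formed read via MTS/PMS reduction to formazan, absorbance at 492 nm.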

Work on `COc1ccc(N2CCN(c3cc(O)n(-c4ccccc4)c3O)CC2)cc1` [3-(4-(4-methoxyphenyl)piperazin-1-yl)-1-phenylpyrrolidine-2,5-dione] yielded a pIC50 of under 4.70.
With `COc1ccc(N2CCN(c3cc(O)n(-c4cccc(Cl)c4Cl)c3O)CC2)cc1` [1-(2,3-dichlorophenyl)-3-(4-(4-methoxyphenyl)piperazin-1-yl)pyrrolidine-2,5-dione] the pIC50 was under 4.70.
